Laboratory results: ChEMBL document CHEMBL4257453, “Identification of karanjin isolated from the Indian beech tree as a potent CYP1 enzyme inhibitor with cellular efficacy via screening of a natural product repository” (Medchemcomm, 2018)

Assays:
[1] = target: T1, CYP1A1 (Homo sapiens, UniProt P04798); experiment: Inhibition of recombinant human CYP1A1 expressed in baker's yeast-derived microsomes (Sacchrosomes) at 10 uM using 7-ethoxyresorufin substrate by EROD assay relative to control; details: probe 7-ethoxyresorufin
T1 sequence (P04798 whole entry): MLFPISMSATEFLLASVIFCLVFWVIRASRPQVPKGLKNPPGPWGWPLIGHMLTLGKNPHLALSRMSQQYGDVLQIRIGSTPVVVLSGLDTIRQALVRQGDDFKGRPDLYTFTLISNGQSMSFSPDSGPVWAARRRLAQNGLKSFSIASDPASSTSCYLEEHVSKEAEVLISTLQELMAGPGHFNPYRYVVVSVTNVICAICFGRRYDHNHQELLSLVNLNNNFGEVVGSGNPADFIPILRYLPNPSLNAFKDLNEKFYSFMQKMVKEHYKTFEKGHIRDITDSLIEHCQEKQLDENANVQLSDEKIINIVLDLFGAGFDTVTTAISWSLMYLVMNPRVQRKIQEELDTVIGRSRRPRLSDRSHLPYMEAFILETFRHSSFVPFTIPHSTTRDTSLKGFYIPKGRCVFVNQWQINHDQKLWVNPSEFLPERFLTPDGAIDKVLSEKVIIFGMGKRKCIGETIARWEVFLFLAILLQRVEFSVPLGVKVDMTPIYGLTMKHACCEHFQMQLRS
Method in brief: (§1)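 Yeast microsomes carrying recombinant CYP (Sacchrosomes). Substrates per isoform are 7-ethoxyresorufin, 3-cyano-7-ethoxycoumarin, EOMCC or dibenzylfluorescein, read as endpoint fluorescence. Background from compound-only wells without enzyme is subtracted. Independent triplicate runs; α-naphthoflavone positive control.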

[2] = target: Cytochrome P450 3A4 (Homo sapiens, UniProt P08684); experiment: Inhibition of human recombinant CYP3A4 expressed in HEK293 cells using dibenzylfluorescein substrate substrate preincubated for 30 mins followed by substrate addition and measured after 60 mins by fluorescence assay relative to control; type: ADME, cell-based
Method in brief: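 HEK293 cells adapted to suspension and transiently transfected with pcDNA3.1 plasmids carrying the individual CYP; 100×10^3 cells per well in triplicate. Fluorogenic substrate is then added at 5 μM and fluorescence read for 60 min.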

[3] = target: Cytochrome P450 2D6 (Homo sapiens, UniProt P10635); experiment: Inhibition of human recombinant CYP2D6 expressed in HEK293 cells using 7-ethoxy-methyloxy-3-cyanocoumarin substrate substrate preincubated for 30 mins followed by substrate addition and measured after 60 mins by fluorescence assay relative to control; type: ADME, cell-based
Method in brief: (§2)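 HEK293 cells adapted to suspension and transiently transfected with pcDNA3.1 plasmids carrying the individual CYP; 100×10^3 cells per well in triplicate. […] Fluorogenic substrate is then added at 5 μM and fluorescence read for 60 min.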

[4] = target: T2, CYP1A2 (Homo sapiens, UniProt P05177); experiment: Inhibition of recombinant human CYP1A2 expressed in baker's yeast-derived microsomes (Sacchrosomes) at 10 uM using 3-cyano-7-ethoxycoumarin substrate by EROD assay relative to control; type: ADME; details: probe 3-cyano-7-ethoxycoumarin; method in brief: as §1
T2 sequence (P05177 whole entry): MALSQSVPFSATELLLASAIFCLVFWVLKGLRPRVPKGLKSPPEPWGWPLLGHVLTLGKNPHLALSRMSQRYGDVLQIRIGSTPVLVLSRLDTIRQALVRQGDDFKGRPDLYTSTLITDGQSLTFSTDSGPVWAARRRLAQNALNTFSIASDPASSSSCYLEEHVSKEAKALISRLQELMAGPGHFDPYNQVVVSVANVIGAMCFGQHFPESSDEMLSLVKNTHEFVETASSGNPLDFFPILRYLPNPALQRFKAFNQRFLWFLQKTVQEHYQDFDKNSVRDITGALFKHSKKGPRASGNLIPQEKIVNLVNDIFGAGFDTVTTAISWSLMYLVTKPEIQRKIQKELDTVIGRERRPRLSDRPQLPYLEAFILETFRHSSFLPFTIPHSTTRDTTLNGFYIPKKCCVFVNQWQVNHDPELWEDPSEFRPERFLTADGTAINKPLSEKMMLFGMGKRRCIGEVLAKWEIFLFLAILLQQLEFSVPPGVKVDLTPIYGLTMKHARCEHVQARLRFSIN

[5] = target: CYP2C19 (Homo sapiens, UniProt P33261); experiment: Inhibition of recombinant human CYP2C19 expressed in baker's yeast-derived microsomes (Sacchrosomes) at 10 uM using 3-cyano-7-ethoxycoumarin substrate by EROD assay relative to control; type: ADME; details: probe 3-cyano-7-ethoxycoumarin
Method in brief: as §1, with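 “(Sacchrosomes). […]” for “(Sacchrosomes).”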

[6] = target: T3, Cytochrome P450 1B1 (Homo sapiens, UniProt Q16678); experiment: Inhibition of human recombinant CYP1B1 expressed in HEK293 cells using 7-ethoxyresorufin substrate substrate preincubated for 30 mins followed by substrate addition and measured after 60 mins by fluorescence assay relative to control; type: ADME, cell-based; method in brief: as §2
T3 sequence (Q16678 whole entry): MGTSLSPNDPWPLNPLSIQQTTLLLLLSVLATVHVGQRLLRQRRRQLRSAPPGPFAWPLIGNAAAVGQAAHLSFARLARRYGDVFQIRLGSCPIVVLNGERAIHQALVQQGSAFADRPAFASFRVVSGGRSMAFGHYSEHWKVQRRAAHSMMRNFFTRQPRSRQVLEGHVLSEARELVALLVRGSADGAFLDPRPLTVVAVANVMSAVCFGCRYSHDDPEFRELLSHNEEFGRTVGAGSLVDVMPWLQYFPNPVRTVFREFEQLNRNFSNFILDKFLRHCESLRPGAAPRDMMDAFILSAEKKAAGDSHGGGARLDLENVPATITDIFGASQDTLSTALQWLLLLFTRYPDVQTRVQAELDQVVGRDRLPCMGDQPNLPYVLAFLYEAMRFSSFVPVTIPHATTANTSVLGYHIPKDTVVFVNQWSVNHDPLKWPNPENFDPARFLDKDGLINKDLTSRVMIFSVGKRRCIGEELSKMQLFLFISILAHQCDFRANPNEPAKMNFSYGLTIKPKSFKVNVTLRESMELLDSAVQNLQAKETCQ

[7] = target: Cytochrome P450 2C9 (Homo sapiens, UniProt P11712); experiment: Inhibition of human recombinant CYP2C9 expressed in HEK293 cells using 3-cyano-7-ethoxycoumarin substrate substrate preincubated for 30 mins followed by substrate addition and measured after 60 mins by fluorescence assay relative to control; type: ADME, cell-based; method in brief: as §2
[8] = target: T4, CYP1B1 (Homo sapiens, UniProt Q16678); experiment: Inhibition of recombinant human CYP1B1 expressed in baker's yeast-derived microsomes (Sacchrosomes) at 10 uM using 7-ethoxyresorufin substrate by EROD assay relative to control; type: ADME; details: probe 7-ethoxyresorufin
T4 sequence (Q16678 whole entry): T3 sequence (Q16678 whole entry)
Method in brief: as §1, with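 “(Sacchrosomes). […]” for “(Sacchrosomes).”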

[9] = target: T5, Cytochrome P450 1A1 (Homo sapiens, UniProt P04798); experiment: Inhibition of human recombinant CYP1A1 expressed in HEK293 cells using 7-ethoxyresorufin substrate preincubated for 30 mins followed by substrate addition and measured after 60 mins by fluorescence assay relative to control; type: cell-based; method in brief: as §2
T5 sequence (P04798 whole entry): T1 sequence (P04798 whole entry)

[10] = target: T6, Cytochrome P450 1A2 (Homo sapiens, UniProt P05177); experiment: Inhibition of human recombinant CYP1A2 expressed in HEK293 cells using 3-cyano-7-ethoxycoumarin substrate preincubated for 30 mins followed by substrate addition and measured after 60 mins by fluorescence assay relative to control; type: ADME, cell-based; method in brief: as §2
T6 sequence (P05177 whole entry): T2 sequence (P05177 whole entry)

[11] = target: CYP3A4 (Homo sapiens, UniProt P08684); experiment: Inhibition of recombinant human CYP3A4 expressed in baker's yeast-derived microsomes (Sacchrosomes) at 10 uM using dibenzylfluorescein substrate by EROD assay relative to control; type: ADME; details: probe dibenzylfluorescein
Method in brief: as §1, with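 “(Sacchrosomes). […]” for “(Sacchrosomes).”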

[12] = target: CYP2C9 (Homo sapiens, UniProt P11712); experiment: Inhibition of recombinant human CYP2C9 expressed in baker's yeast-derived microsomes (Sacchrosomes) at 10 uM using 3-cyano-7-ethoxycoumarin substrate by EROD assay relative to control; type: ADME; details: probe 3-cyano-7-ethoxycoumarin
Method in brief: as §1, with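 “(Sacchrosomes). […]” for “(Sacchrosomes).”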

[13] = target: T1, CYP1A1; experiment: Inhibition of human recombinant CYP1A1 expressed in HEK293 cells at 10 uM using 7-ethoxyresorufin substrate preincubated for 30 mins followed by substrate addition and measured after 60 mins by fluorescence assay relative to control; type: cell-based; details: HEK293 cells expressing human recombinant CYP1A1, probe 7-ethoxyresorufin; method in brief: as §2
[14] = target: Cytochrome P450 2C19 (Homo sapiens, UniProt P33261); experiment: Inhibition of human recombinant CYP2C19 expressed in HEK293 cells using 3-cyano-7-ethoxycoumarin substrate substrate preincubated for 30 mins followed by substrate addition and measured after 60 mins by fluorescence assay relative to control; type: ADME, cell-based; method in brief: as §2
[15] = target: CYP2D6 (Homo sapiens, UniProt P10635); experiment: Inhibition of recombinant human CYP2D6 expressed in baker's yeast-derived microsomes (Sacchrosomes) at 10 uM using 7-ethoxy-methyloxy-3-cyanocoumarin substrate by EROD assay relative to control; type: ADME; details: probe 7-ethoxy-methyloxy-3-cyanocoumarin
Method in brief: as §1, with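 “(Sacchrosomes). […]” for “(Sacchrosomes).”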

Chain of CYP2C9 (P11712 whole entry): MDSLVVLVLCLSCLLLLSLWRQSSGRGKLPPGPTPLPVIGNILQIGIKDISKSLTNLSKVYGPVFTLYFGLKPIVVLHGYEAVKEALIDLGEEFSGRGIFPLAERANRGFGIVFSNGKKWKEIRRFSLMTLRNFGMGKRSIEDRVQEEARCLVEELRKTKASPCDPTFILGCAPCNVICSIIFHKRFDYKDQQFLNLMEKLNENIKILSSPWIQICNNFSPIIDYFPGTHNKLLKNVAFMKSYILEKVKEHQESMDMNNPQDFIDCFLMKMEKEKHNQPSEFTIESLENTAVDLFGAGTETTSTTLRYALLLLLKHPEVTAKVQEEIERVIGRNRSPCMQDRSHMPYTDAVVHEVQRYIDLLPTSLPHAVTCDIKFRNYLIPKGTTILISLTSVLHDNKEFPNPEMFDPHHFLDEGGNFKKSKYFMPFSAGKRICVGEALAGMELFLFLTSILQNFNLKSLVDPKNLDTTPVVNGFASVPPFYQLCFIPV
Chain of Cytochrome P450 2C9 (P11712 whole entry): as above
Chain of CYP2C19 (P33261 whole entry): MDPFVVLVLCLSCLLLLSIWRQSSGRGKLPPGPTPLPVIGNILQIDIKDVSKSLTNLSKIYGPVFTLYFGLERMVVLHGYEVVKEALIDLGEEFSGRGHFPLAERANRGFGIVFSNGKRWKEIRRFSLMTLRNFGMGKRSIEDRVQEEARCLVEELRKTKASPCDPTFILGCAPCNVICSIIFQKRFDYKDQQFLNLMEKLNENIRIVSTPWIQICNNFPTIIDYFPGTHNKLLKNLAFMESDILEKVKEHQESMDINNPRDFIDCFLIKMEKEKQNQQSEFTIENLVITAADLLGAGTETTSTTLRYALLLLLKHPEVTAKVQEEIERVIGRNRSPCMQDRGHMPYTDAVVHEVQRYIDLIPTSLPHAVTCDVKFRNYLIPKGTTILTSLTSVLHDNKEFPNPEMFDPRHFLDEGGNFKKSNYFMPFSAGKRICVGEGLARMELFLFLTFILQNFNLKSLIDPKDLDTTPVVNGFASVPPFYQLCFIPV
Chain of Cytochrome P450 2C19 (P33261 whole entry): as above
Chain of Cytochrome P450 2D6 (P10635 whole entry): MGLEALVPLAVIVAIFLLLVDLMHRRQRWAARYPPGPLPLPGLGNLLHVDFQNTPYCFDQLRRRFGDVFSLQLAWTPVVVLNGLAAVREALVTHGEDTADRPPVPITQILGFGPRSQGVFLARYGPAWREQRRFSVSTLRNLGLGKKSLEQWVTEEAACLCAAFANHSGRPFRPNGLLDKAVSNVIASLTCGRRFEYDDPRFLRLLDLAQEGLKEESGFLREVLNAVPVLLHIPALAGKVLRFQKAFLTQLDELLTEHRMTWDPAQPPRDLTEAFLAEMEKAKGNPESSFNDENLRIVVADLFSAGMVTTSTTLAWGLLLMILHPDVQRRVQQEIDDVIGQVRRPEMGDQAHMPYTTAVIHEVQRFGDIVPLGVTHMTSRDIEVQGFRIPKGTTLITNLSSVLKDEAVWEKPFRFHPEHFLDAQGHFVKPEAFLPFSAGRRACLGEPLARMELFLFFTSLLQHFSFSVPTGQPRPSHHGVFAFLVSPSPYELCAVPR
Chain of CYP2D6 (P10635 whole entry): as above
Chain of Cytochrome P450 3A4 (P08684 whole entry): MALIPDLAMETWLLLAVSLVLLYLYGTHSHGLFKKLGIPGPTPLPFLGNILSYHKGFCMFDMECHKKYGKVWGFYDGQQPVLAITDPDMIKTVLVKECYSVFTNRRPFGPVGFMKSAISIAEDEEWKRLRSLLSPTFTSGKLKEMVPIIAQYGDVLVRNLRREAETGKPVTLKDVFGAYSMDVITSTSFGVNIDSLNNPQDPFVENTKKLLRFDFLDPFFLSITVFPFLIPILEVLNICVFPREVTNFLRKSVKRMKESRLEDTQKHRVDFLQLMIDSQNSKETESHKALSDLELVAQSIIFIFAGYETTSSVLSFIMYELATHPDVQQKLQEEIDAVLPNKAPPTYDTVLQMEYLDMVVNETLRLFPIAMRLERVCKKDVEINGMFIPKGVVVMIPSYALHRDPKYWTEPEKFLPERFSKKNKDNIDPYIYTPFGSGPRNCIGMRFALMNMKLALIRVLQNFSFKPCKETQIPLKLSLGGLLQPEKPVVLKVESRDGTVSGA
Chain of CYP3A4 (P08684 whole entry): as above

| Structure (SMILES) | inhibition at 10 µM [1] | IC50 [2] | IC50 [3] | inhibition at 10 µM [4] | inhibition at 10 µM [5] | IC50 [6] | IC50 [7] | inhibition at 10 µM [8] | IC50 [9] | Ki [9] | IC50 [10] | Ki [10] | inhibition at 10 µM [11] | inhibition at 10 µM [12] | inhibition at 1 h, 10 µM [13] | IC50 [14] | inhibition at 10 µM [15] |
| --- | --- | --- | --- | --- | --- | --- | --- | --- | --- | --- | --- | --- | --- | --- | --- | --- | --- |
| COc1ccc(-c2cc(=O)c3c(O)c(OC)c(OC)cc3o2)cc1OC | 80% | > 10 µM | > 10 µM | 90% | 5% | 2.5 µM | > 10 µM | 70% | 1.38 µM | 1.42 µM | 0.9 µM | 0.78 µM | 9% | 7% | 96% | > 10 µM | 13% |
| C=CCOc1cc(OCC=C)c2ccc(=O)oc2c1 | 69% | – | – | – | – | – | – | – | – | – | – | – | – | – | – | – | – |
| COc1ccc2c(c1OC)C(OC)N(C)c1c-2ccc2cc3c(cc12)OCO3 (configuration not stated) | 90% | > 10 µM | > 10 µM | 7% | 3% | 7.7 µM | > 10 µM | 10% | 3.03 µM | 3.25 µM | 8.93 µM | 9.16 µM | 6% | 4% | 80% | > 10 µM | 11% |
| CC(C)(O)C(O)COc1c2occc2cc2ccc(=O)oc12 (configuration not stated) | 72% | – | – | – | – | – | – | – | – | – | – | – | – | – | – | – | – |
| O=c1ccc2ccc3occc3c2o1 [ANGELICIN] | 80% | – | – | – | – | – | – | – | – | – | – | – | – | – | – | – | – |
| COc1ccc2cc3[n+](cc2c1OC)CCc1cc2c(cc1-3)OCO2 [BERBERINE CHLORIDE] | 48% | – | – | – | – | – | – | – | – | – | – | – | – | – | – | – | – |

Second part, the molecule after the results:

| inhibition at 10 µM [1] | IC50 [2] | IC50 [3] | inhibition at 10 µM [4] | inhibition at 10 µM [5] | IC50 [6] | IC50 [7] | inhibition at 10 µM [8] | IC50 [9] | Ki [9] | IC50 [10] | Ki [10] | inhibition at 10 µM [11] | inhibition at 10 µM [12] | inhibition at 1 h, 10 µM [13] | IC50 [14] | inhibition at 10 µM [15] | Structure (SMILES) |
| --- | --- | --- | --- | --- | --- | --- | --- | --- | --- | --- | --- | --- | --- | --- | --- | --- | --- |
| 89% | – | – | – | – | – | – | – | – | – | – | – | – | – | – | – | – | CCOc1c2occc2cc2ccc(=O)oc12 |
| 52% | – | – | – | – | – | – | – | – | – | – | – | – | – | – | – | – | Cc1c(O)c2c(c(C(=O)/C=C/c3ccccc3)c1O)OC(C)(C)C=C2 |
| 85 to 87% | > 10 µM | > 10 µM | 8% | 3% | 6.04 µM | > 10 µM | 12% | 2.23 µM | 1.96 µM | 3.16 µM | 3.86 µM | 9% | 0% | 85% | > 10 µM | 14% | COc1c(C(=O)CC(=O)c2ccccc2)ccc2occc12 |
| – | – | – | – | 9% | – | – | 96% | – | – | – | – | 6% | 10% | – | – | 5% | O=c1cc(-c2ccccc2)oc2c1ccc1ccccc12 [ALPHA-NAPHTHOFLAVONE] |
